RAD52 inh: RAD52 DNA annealing inhibitors, primary screen, biochemical, FRET, single point, set 2 | 360,000 compounds, 0.46% hits | recombinant RAD52 DNA annealing, FRET fluorescence | inhibition, % at 18.7 µM | DNA repair protein RAD52 homolog (Homo sapiens), P43351;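 active means every replicate showing at least 50% inhibition; inconclusive means mean inhibition at least 50% but not in every replicate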
Target sequence (P43351 whole entry, looked up): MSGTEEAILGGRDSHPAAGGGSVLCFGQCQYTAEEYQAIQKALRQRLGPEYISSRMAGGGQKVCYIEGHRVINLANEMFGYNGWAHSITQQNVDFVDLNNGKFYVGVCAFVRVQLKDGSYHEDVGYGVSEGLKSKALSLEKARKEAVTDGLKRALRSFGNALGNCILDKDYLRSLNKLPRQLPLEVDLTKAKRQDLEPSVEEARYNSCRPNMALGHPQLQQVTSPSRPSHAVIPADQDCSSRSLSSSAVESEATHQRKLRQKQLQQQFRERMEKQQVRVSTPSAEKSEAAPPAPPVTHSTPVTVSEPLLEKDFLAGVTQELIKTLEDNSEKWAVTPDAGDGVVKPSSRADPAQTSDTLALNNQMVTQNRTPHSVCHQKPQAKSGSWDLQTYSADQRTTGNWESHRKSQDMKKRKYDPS
RAD54 branch: inhibitors of human RAD54 branch migration, primary screen, biochemical, fluorescence, single point | DNA repair and recombination protein RAD54-like (Homo sapiens), Q92698 | RAD54 Holliday junction branch migration, FAM/BHQ fluorescence | inhibition, % at 10.4 µM | 360,000 compounds, 0.14% hits | AID 602329, 2012;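 active means mean normalized replicate activity at least 40 and at least half of replicates scoring 40 or more; inconclusive means only one of the two criteria met; inactive means mean below 40 and under half of replicates reaching 40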;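 further: 0% = median of neutral control wells and 100% = median of positive control wells; inhibitors cause a drop in the FAM fluorescence signal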
ERp5 inh: inhibitors of ERp5-driven insulin aggregation, primary screen, biochemical, turbidity, absorbance 650 nm, single point; Protein disulfide-isomerase A6 (Homo sapiens), Q15084; inhibition, % at 9.99 µM; 90 min; 350,000 compounds, 0.05% hits;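 active means mean replicate inhibition above about 25%, with every replicate also reaching it, limit read from the data, passing the limit was not always enough; inconclusive means only one of those two criteria met; inactive means neither criterion met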
CAL PDZ FP-1: CAL PDZ peptide-binding inhibitors, primary screen, biochemical, fluorescence polarization, Cer-tagged CAL PDZ, HTS; Golgi-associated PDZ and coiled-coil motif-containing protein (Homo sapiens), Q9HD26; purified CAL PDZ, TMR-peptide fluorescence polarization, 1 h; inhibition, % at 20 µM; 330,000 compounds, 0.02% hits;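 active means highest replicate inhibition of at least 40%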;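 further: plate controls were DMSO neutral control wells for no effect and unlabeled competitor peptide control wells for full effect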
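material = purified tagged CAL PDZ domain construct (CerCALP) | buffer or medium = sodium phosphate/NaCl buffer pH 7.4 with TCEP, IgG, Thesit | reagent = TMR-labelled reporter peptide T*-PRC34 bound in PDZ groove | incubation = 1 h room-temperature incubation prior to read | measured by = fluorescence polarization (mP) | evaluation = percent inhibition from loss of millipolarization | control set = unlabelled peptide and DMSO controls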
CAL PDZ FP-2: untagged CAL PDZ binding inhibitors, primary screen, biochemical, fluorescence polarization, HTS | Golgi-associated PDZ and coiled-coil motif-containing protein (Homo sapiens), Q9HD26 | purified CAL PDZ, TMR-peptide fluorescence polarization, 1 h | inhibition, % at 24.9 µM | 300,000 compounds, 0.92% hits | AID 602252, 2012;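 active means mean inhibition of at least 30% with at least half of replicates also reaching 30%; inconclusive means no clear call, values can overlap the other calls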;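 further: 0% = DMSO neutral control and 100% = excess unlabeled competitor peptide PRC23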
PDI turbidity: inhibitors of human PDI, primary screen, biochemical, turbidity, single point, plate reader. inhibition, % at 10 µM. PDI insulin aggregation turbidity, A650, 90 min. 350,000 compounds, 0.052% hits. Protein disulfide-isomerase (Homo sapiens), P07237. AID 588391, 2011;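 active means mean inhibition across replicates of 30% or more, whatever share of single replicates reach that level; inconclusive means mean inhibition below 30% while every single replicate reaches 30%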
RAD52 DNA ctr: DNA-binding compounds via dye displacement, dose response, artefact control for RAD52 inhibitor project, biochemical, fluorescence polarization, cherry-pick | shares compounds with RAD52 inh | AC50, µM | 1,000 compounds, 8% hits | Salmon sperm DNA/acridine orange FP displacement | AID 652128, 2013;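 active means fitted half-maximal concentration for signal loss at or below twice the highest dose tested, in every separate run, actives reach about 64 µM in these data; inconclusive means runs disagree, or flat partial signal loss, or poor fit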
* marks the source's active call; other numbers are inactive results; i = inactive; u = inconclusive; x = no result given; ! = not confirmed by another sample. A selection: hits, their analogues and other compounds. The true share with any hit is near 1%.

SMILES	RAD52 inh	RAD54 branch	ERp5 inh	CAL PDZ FP-1	CAL PDZ FP-2	PDI turbidity	RAD52 DNA ctr
COc1ccccc1OCC(=O)N1CCCC(Nc2cccc(F)c2)C1 (centres undefined)	-7.3	-4.4	0.1	-0.5	x	-2.1	x
CCCOc1cccc(C(=O)NC(=S)Nc2ccc(N3CCN(C)CC3)cc2)c1	66.1*	x	0.7	-0.1	x	10.8	i
COc1cccc(C2=CC(=O)C(C(C)(C)C)N2C(C)(C)C)c1 (centres undefined)	79.5*	-15.2	-6.8	-0.4	-4.9	-4.9	i
COc1cc2c(cc1OC)C(c1ccccc1N)=NCC2	61.3*	25.9	-2.4	-1.2	1.9	2.7	i
COc1ccccc1-c1cnc2c(c1)C(=O)N([C@@H](C)CO)C[C@@H](C)[C@H](CN(C)Cc1ccncc1)O2	-3.2	-2.3	-0.6	x	x	x	x
CC1(C)N=C(N)N=C(N)N1c1ccc(CCCCc2ccccc2)cc1	85.2*	29.4	0.1	x	x	-7.1	i
C[C@@H]1CN([C@@H](C)CO)C(=O)c2cc(-c3ccccc3F)cnc2O[C@@H]1CN(C)Cc1cccc(C(=O)O)c1	7.5	-5.5	-4.2	x	x	x	x
CCOc1ccc(CCN2C(=S)N([C@@H](CC(C)C)CN3CCCC3CN3C(=S)NC[C@@H]3Cc3ccc(O)cc3)C[C@@H]2Cc2ccc(O)cc2)cc1 (some centres undefined)	79.0*	-2.2	3.5	-1.5	-0.5	25.1	i
O=C(Cc1ccccc1)N[C@@H]1CC[C@H](CC(=O)N2CCOCC2)O[C@H]1CO	-3.4	-8.8	-0.7	x	x	x	x
CN1CCN(CCCCOc2ccccc2C=O)CC1	87.4*	19.0	1.4	0.0	0.0	-1.4	i
C[C@@H]1CN([C@H](C)CO)C(=O)c2cc(C3=CCCC3)cnc2O[C@H]1CN(C)S(=O)(=O)c1cn(C)cn1	-7.0	2.7	1.5	x	x	x	x
CC1(C)Nc2cccc3cccc(c23)N1	65.4*	8.8	10.1	1.0	-1.1	13.0	i
CO[C@@H]1CN(C)C(=O)c2ccc(NS(=O)(=O)c3ccccc3F)cc2OC[C@@H](C)NC[C@H]1C	x	3.4	5.7	x	x	x	x
NC1(N2SC(S)=C3CCCC=C32)CCCCC1	85.6*	x	3.8	x	x	x	i
COc1ccc(CCN(C)C(=O)C2CCN(Cc3ccccc3)CC2)cc1OC	-5.8	0.4	1.3	-3.6	-0.9	3.8	x
CNC(=O)C[C@@H]1CC[C@@H]2[C@@H](COc3ccc(NC(=O)c4ccc(C(F)(F)F)cc4)cc3C(=O)N2C)O1	x	-4.0	x	x	x	x	x
CC/C(=N\O)c1c(O)c2c(n(-c3ccccc3)c1=O)CCCC2	53.8*	x	1.0	-0.2	-2.7	-0.5	i
CC(=O)c1ccc(Nc2nc(C(N)Cc3ccc(N)cc3)cs2)cc1 (centres undefined)	87.0*	7.9	3.7	x	x	-5.6	i
O=C(Nc1cccc(Cl)c1)N[C@H]1CC[C@@H](CCNC(=O)C2CCCC2)O[C@H]1CO	-2.4	-22.1	0.1	x	x	x	x
Cc1csc(N2CCN(c3cc4c(cc3Cl)nc(-c3ccncc3)n4CCCN3CCCC3)CC2)n1	97.7*	10.0	3.3	1.3	-1.2	13.4	i
NCCOc1ccccc1OCCN	58.3*	2.9	1.4	0.3	-4.1	1.0	i
CCCN1CCN(CCCNC(=O)c2cc3c(s2)-c2c(C)cccc2OC3)CC1	33.9	38.6	-1.7	-3.5	-9.9	-8.7	x
O=C1[C@@H]2[C@H](C(=O)N1c1ccccc1)[C@@]13COC[C@H](c4ccccc4)N1C(=O)[C@]2(C(=O)NCc1ccccc1)O3	8.1	x	-0.2	x	x	x	x
CO[C@@H]1CN(C)C(=O)c2cc(NC(=O)c3cc(C)on3)ccc2OC[C@@H](C)N(S(=O)(=O)c2ccccc2)C[C@H]1C	-4.0	-9.8	-7.2	x	x	x	x
CN1CCN(CC(O)COc2ccc(C34CC5CC(CC(C5)C3)C4)cc2)CC1 (centres undefined)	56.5*	26.5	2.6	-0.4	x	1.1	i
SMILES	RAD52 inh	RAD54 branch	ERp5 inh	CAL PDZ FP-1	CAL PDZ FP-2	PDI turbidity	RAD52 DNA ctr
Cc1c(C)n(C)c2ccc(C(=O)NCCCN3CCN(C)CC3)cc12	74.2*	9.7	-59.0	-1.7	2.4	0.2	i
NC(c1ccccc1)c1csc(Nc2ccc(C(=O)c3ccccc3)cc2)n1 (centres undefined)	61.6*	-12.2	-0.5	x	x	-1.2	i
CCN(CC)CC(O)Cn1c(C)c(-c2ccccc2)c2cc([N+](=O)[O-])ccc21 (centres undefined)	64.2*	23.7	1.2	x	-6.8	-0.8	i
c1ccc(-c2cc(NCCN3CCCCC3)c3ccccc3n2)cc1	89.3*	105.7*	1.6	-4.6	-2.8	2.0	i
COc1ccc(NC(=O)Nc2ccc3c(c2)C(=O)N([C@H](C)CO)C[C@@H](C)[C@@H](CN(C)Cc2ccc4c(c2)OCO4)OCCCC[C@H](C)O3)cc1	58.6*!	-3.6	-9.8	x	x	x	i
CO[C@H]1CN(C)C(=O)c2ccc(NC(C)=O)cc2OC[C@H](C)N(C(=O)c2ccccn2)C[C@H]1C	1.9	-7.7	-2.1	x	x	x	x
CCOC(=O)c1c(C)n(-c2ccc(C)cc2)c2ccc(OCC(O)CNCCCO)cc12 (centres undefined)	82.5*	x	4.3	-1.3	-8.4	-6.4	i
OC[C@@H]1CC[C@@H]2O[C@H](CCc3ccc(C#CCc4ccccc4)cc3)[C@H](n3cc(-c4ccccc4)nn3)C[C@@H]2O1	-3.6	x	-8.3	x	x	x	x
Cc1ccc2c(c1)c1c3n2CCN(CC(O)CNC(C)C)C3CCC1 (centres undefined)	82.4*	u	4.6	-0.1	-11.5	4.3	i
O=C(C[C@H]1C[C@H]2c3cc(NS(=O)(=O)c4ccccc4)ccc3O[C@H]2[C@H](CO)O1)NC1CCCC1	-6.4	-1.5	-5.3	x	x	x	x
NCC[C@H](O)C(=O)N[C@@H]1C[C@H](N)[C@@H](O[C@H]2O[C@H](CN)[C@@H](O)[C@H](O)[C@H]2O)[C@H](O)[C@H]1O[C@H]1O[C@H](CO)[C@@H](O)[C@H](N)[C@H]1O	57.1*	99.7*	-2.9	-0.5	-0.7	2.7	i
CN(C)CCOC(=O)c1ccc2[nH]c3c(c2c1)CSCC3	98.7*	x	4.8	-2.6	-1.8	-7.1	i
CN(C)S(=O)(=O)n1cc(/C=C(\NC(=O)c2ccccc2F)C(=O)N2CCCC2)c2ccccc21	2.0	x	-1.3	-2.5	-1.2	3.7	x
